Screens as filed in PubChem.
TRPC4 agonist – opens the mouse TRPC4 cation channel; Q9QUQ5; 310,000 tested, 0.49% active; HEK293 TRPC4beta/mu-opioid, Fluo4 calcium fluorescence; stronger effect = higher value; B-score at 10 µM; AID 2237;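 active = B-score above 5 SD of library B-scores, and initial fluorescence ratio not above library mean plus 5 SD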;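 also: positive B-score marks a calcium rise read as TRPC4 activation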
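Material: TRPC4beta and mu-opioid receptor HEK293 stable cells | Incubation: 45 min room-temperature Fluo4 loading, 110 s read | Detection: Kinetic Fluo4 calcium fluorescence | Measure: Integrated baseline-normalised fluorescence ratio, converted to per-well B score | Benchmarks: Low control buffer alone, high control maximal DAMGO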
TRPC6 activator – activators of mouse TRPC6 channel. AID 2550. Q61143. 310,000 tested, 0.13% active. HEK293-TRPC6 membrane potential dye fluorescence; stronger effect = higher value. B-score at 10 µM;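 active = B-score of the integrated fluorescence ratio above library mean plus 3 SD, and starting fluorescence ratio within library mean plus 5 SD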;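 also: higher score means more depolarization so channel activation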
Target sequence (Q61143 whole entry, looked up): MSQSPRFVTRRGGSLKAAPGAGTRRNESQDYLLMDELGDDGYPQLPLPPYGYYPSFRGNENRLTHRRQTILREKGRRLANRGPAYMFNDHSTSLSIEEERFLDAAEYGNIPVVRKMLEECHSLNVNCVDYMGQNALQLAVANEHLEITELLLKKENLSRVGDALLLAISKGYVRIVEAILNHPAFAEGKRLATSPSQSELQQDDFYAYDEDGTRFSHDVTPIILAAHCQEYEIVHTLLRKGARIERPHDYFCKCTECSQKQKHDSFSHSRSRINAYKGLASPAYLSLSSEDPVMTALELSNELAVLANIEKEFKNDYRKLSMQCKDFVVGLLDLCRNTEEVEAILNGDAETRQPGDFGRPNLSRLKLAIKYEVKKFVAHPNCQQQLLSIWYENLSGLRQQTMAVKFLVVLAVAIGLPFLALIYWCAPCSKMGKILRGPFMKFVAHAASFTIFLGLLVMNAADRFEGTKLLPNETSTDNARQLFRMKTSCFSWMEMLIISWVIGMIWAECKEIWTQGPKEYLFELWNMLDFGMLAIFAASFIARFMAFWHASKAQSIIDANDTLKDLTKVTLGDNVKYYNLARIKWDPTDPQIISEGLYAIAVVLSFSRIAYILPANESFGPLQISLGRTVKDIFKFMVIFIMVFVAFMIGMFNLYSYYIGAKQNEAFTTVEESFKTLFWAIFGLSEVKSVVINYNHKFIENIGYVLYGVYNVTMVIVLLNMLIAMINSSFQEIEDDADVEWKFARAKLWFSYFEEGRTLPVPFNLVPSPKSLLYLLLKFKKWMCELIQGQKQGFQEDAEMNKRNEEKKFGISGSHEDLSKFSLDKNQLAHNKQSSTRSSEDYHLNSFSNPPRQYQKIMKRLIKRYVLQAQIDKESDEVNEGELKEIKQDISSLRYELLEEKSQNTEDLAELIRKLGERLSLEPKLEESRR
TRPC4 potent – allosteric potentiators of mouse TRPC4 channel; Q9QUQ5; HEK293 TRPC4beta/mu-opioid, DAMGO EC20, Fluo-4 Ca2+ flux; stronger effect = higher value; B-score at 10 µM; 310,000 tested, 0.42% active; AID 2227;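 active = B-score of calcium response area above 5 SD of library B-scores, with initial fluorescence ratio within 5 SD of library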
TRPC6 inh – blocks the mouse TRPC6 cation channel. HEK293-TRPC6, membrane potential dye, ACh-evoked depolarization; stronger effect = lower value. Q61143. 310,000 tested, 1.1% active. AID 2553. B-score at 10 µM;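 active = B-score under library mean minus 3 SD, initial fluorescence not abnormally high, positive integrated signal ratio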;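 also: B-score derived from integrated fluorescence ratio over the kinetic read; more negative B-score means stronger inhibition of depolarization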
TRPC4 block – inhibitors of mouse TRPC4 channel | Q9QUQ5 | HEK293 TRPC4beta/mu-opioid, DAMGO-evoked Fluo4 calcium flux; stronger effect = lower value | B-score at 10 µM | 300,000 tested, 0.39% active;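 active = B-score over 3 SD under the library average, no early fluorescence shift, positive overall ratio signal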
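Assay system – HEK293 line stably carrying TRPC4beta and mu-opioid receptor · Doses – single dose · Detection – Fluo4 calcium-dye fluorescence, kinetic read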
Large screens that a line does not name were inactive. Sampled rows, rich in hits. Any-hit rate of the full collection: about 2.3%.

COc1ccc(Cl)cc1C(=O)NCCCn1ccnc1	none
CCOCCc1nnc(NC(=O)CCS(=O)(=O)c2ccccc2)s1	none
Cc1cccn2c(=O)c3cc(C#N)c(=NC(=O)c4ccccc4)n(Cc4ccco4)c3nc12	none
Cc1ccc(CN(C(=O)Cc2cccs2)C(C(=O)NC2CCCC2)c2ccncc2)cc1 (centres undefined)	none
c1ccc(-c2cc3c(N4CCCC4)ncnc3s2)cc1	none
CCOC(=O)c1c(N2C(=O)Nc3ccccc3N2O)sc2c1CCCCC2	none
CCCn1ncc(CN2CCC(n3nccc3NC(=O)CCc3ccccc3)CC2)c1C	TRPC4 agonist 100
O=C(NCc1ccccc1)c1ccc(S(=O)(=O)C(F)F)cc1	none
FC(F)(F)c1cnc(N2CCN(C(=S)NCc3ccccc3)CC2)c(Cl)c1	none
CC1CC(=O)c2c(cc3c(-c4c(O)cc(O)c5c(O)c6c(cc45)OC(C)CC6=O)c(O)cc(O)c3c2O)O1 (centres undefined)	TRPC6 activator 43
Cc1ccc(Cn2c(SCCN3CCCCC3)nc3c2c(=O)n(C)c(=O)n3C)cc1	TRPC4 agonist 43, TRPC4 potent 70
O=C(NC(Cc1ccccc1)C(=O)O)/C(=C/c1ccco1)NC(=O)c1cccc(Br)c1 (centres undefined)	none
CN1CCN(c2ccc(Cl)cc2NC(=O)CC2OC(=O)c3ccccc32)CC1 (centres undefined)	TRPC4 potent 23
CN1CCN(Cc2nc3c([nH]2)c(=O)[nH]c(=O)n3C)CC1	TRPC4 agonist 72
O=C(CNC(=S)N(Cc1ccccc1)Cc1ccccc1F)NCc1ccc(Cl)cc1	none
CCOc1cccc(OCCCCn2ccnc2)c1	TRPC4 agonist 43
O=C(O)c1ccc(N/N=C/c2c[nH]c3ccccc23)cc1	TRPC6 inh -5.19
C[C@H](NC(=O)[C@H](Cc1ccccc1)n1c(=O)[nH]c2ccccc2c1=O)C(=O)N1CCC[C@H]1C(=O)O	none
CCCCC(c1nnnn1CC1CCCO1)N1CCN(c2nc3ccccc3s2)CC1 (centres undefined)	TRPC4 agonist 88
CCCCN(CCCNC(=O)c1ccc(CS(=O)(=O)c2ccc(OC)cc2)o1)Cc1ccccc1	TRPC4 block -6
Cc1c(C(=O)N(Cc2cccs2)C2CCS(=O)(=O)C2)oc2ccccc12 (centres undefined)	TRPC4 agonist 67
COc1cc2c(cc1NC(=O)C(C)Sc1ccc(NC(C)=O)cc1)oc1ccccc12 (centres undefined)	TRPC4 potent 11
COC(=O)C(N)Cc1ccc(O)c(O)c1 (centres undefined)	none
Cc1ccc(Sc2cc(C(=O)NCCN(C)C)c3ccccc3n2)cc1	TRPC4 agonist 203
COC(=O)C(Cc1ccccc1)P(=O)(c1ccccc1)c1ccccc1 (centres undefined)	none
O=c1c2ccccc2[nH]c(=S)n1CCN1CCN(Cc2ccccc2)CC1	TRPC4 block -6
COc1cc(/C=C2\C(=N)N3N=C(S(C)(=O)=O)SC3=NC2=O)ccc1OC(=O)c1cccs1	TRPC4 block -7
Clc1ccc(OCCCc2nc(-c3ccncc3)no2)c(Cl)c1	TRPC4 block -9
Nc1cc(=O)nc(SCC(=O)N2CCN(c3ccccc3)CC2)n1-c1ccccc1	none
COc1ccc(S(=O)(=O)N2CCC(C(=O)N3CCCCC3)CC2)cc1Cl	none
COc1cc(OC)c(OC)cc1CNCCSc1nnnn1C	none
O=c1cc(O)nc(SCc2ccccc2)n1-c1ccc(Cl)cc1	none
CC(NCC(O)COCCC12CC3CC(CC(C3)C1)C2)c1ccccc1 (centres undefined)	TRPC4 agonist 83
COc1ccc(CCn2c(=S)[nH]c3cc(C(=O)N4CCOCC4)ccc3c2=O)cc1OC	TRPC4 potent 20
N=c1n(Cc2ccc(Cl)cc2)c2ccccc2n1CC(O)COc1ccccc1 (centres undefined)	TRPC4 agonist 86
Cc1cccnc1NC(=O)CCc1c[nH]c2ccccc12	none
O=C(/C=C/c1cccs1)NC(=S)NNC(=O)c1ccccc1O	TRPC4 agonist 47
CCOC(=O)Cn1c(-c2ccccn2)nc2ccccc21	none
COc1ccc(N2CCN(C(=O)COC(=O)Cc3cccc(OC)c3)CC2)cc1	none
COc1cccc(NS(=O)(=O)c2ccc3[nH]cc(C(=O)NCCN4CCOCC4)c(=O)c3c2)c1	none (no result: TRPC4 block)
Cc1onc(-c2ccccc2)c1C(=O)NC(=S)NNC(=O)c1ccco1	TRPC4 agonist 84
O=C(CN1C(=O)c2ccccc2C1=O)Nc1ccccc1C(F)(F)F	none
O=C(/C=C/c1ccco1)Oc1cc(Br)cc(/C=N/NC(=O)c2ccccc2O)c1	TRPC4 potent 12
c1ccc(Nc2ncnc3sc4c(c23)CCC4)cc1	TRPC4 agonist 216
CC(C)(C)NC(=O)CN(C(=O)CCC(=O)Nc1nccs1)c1cccc(C(F)(F)F)c1	none
CN(C)C(CNC(=O)c1ccc2nc[nH]c2c1)c1ccccc1 (centres undefined)	TRPC4 agonist 142
Cc1noc(C)c1-c1nc(CS(=O)(=O)c2ccc(F)cc2)no1	none
CCOc1ccccc1N1CCN(S(=O)(=O)c2ccc(F)c(F)c2)CC1	none
Cc1cccc(NC(=S)NCC(c2cccnc2)N(C)C)c1 (centres undefined)	TRPC4 agonist 103
CS(=O)(=O)NCCNc1ccc(Cl)cc1[N+](=O)[O-]	none
Cc1cc(SCC(=O)c2cccc([N+](=O)[O-])c2)nc(=O)[nH]1	TRPC4 potent 41
CC1CN(C(=S)Nc2cccc(Cl)c2)CC(C)O1 (centres undefined)	none
CC(C)c1ccc(C2=NN(c3ccccc3)C(=O)CC2)cc1	TRPC4 potent 11
CC(C)CCNCC(O)CON=C1c2ccccc2-c2ccccc21 (centres undefined)	TRPC4 agonist 66
O=C(Nc1cc(C(F)(F)F)ccc1Cl)c1ccncc1	none
CCc1cccc(NC(=O)Cn2cc(C=O)c3ccccc32)c1	none
Cc1nc(-n2nnc3ccccc32)c2c3c(sc2n1)CCCC3	none
CCNc1nc(NC(C)(C)C)nc(N2CCCC2)n1	TRPC4 block -8
CCc1nnc(NC(=O)CSc2nnc(-c3ccccc3OC)n2-c2ccc(C)cc2)s1	none
COc1ccccc1CNS(=O)(=O)c1c(C(=O)N2CCCC2)c(C)n(C)c1C	none
COc1ccc(S(=O)(=O)N2CCOc3ccccc32)cc1	none
CNCC(=O)N1CCN(c2ncc(C(F)(F)F)cc2Cl)CC1	TRPC4 agonist 189
Cn1c(=O)cc(OCCCC(=O)NCCCN2CCN(Cc3ccccc3)CC2)c2ccccc21	TRPC4 potent 25
